Data on four molecules can be found in ChEMBL document CHEMBL2010708, “Rigid Analogues of Antimitotic Indolobenzazepinones: New Insights into Tubulin Binding via Molecular Modeling” (ACS Med Chem Lett, 2011).

Assay [1] concerns HL-60. As to the kind of experiment: Antiproliferative activity against human HL60 cells at 1 uM after 72 hrs by fluorescence method. The format is functional. The settings on record: HL-60, 72 h, read-out: GI. In outline: (§1)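 Panel of HCT116, MCF7 and HL60 cancer cells, each paired with a resistant counterpart (HCT15, MCF7R, HL60R). Growth inhibition was recorded as a percentage at 10 and 1 μM of test compound.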

Assay [2] relates to KB. As to the kind of experiment: Antiproliferative activity against human KB cells after 72 hrs by fluorescence method. Format: functional, cell-based. The method in brief: (§2)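 KB cells. Growth inhibition was recorded as a percentage at fixed 10 and 1 μM concentrations, with IC50 determined separately for selected compounds.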
Assay [3] has as its system KB. As to the kind of experiment: Antiproliferative activity against human KB cells at 10 uM after 72 hrs by fluorescence method. The format is functional. The settings on record: read-out: GI. In outline: as §2
Assay [4] concerns HCT-15. As to the kind of experiment: Antiproliferative activity against human HCT15 cells at 10 uM after 72 hrs by fluorescence method. Format: functional. The settings on record: HCT-15, 72 h, read-out: GI. The method in brief: as §1
Assay [5] relates to HL-60. As to the kind of experiment: Antiproliferative activity against human HL60 cells at 10 uM after 72 hrs by fluorescence method. Format: functional. The settings on record: HL-60, 72 h, read-out: GI. The method in brief:
as §1

A short description of assay [6]: Antiproliferative activity against human HL60R cells at 1 uM after 72 hrs by fluorescence method. As to conditions: read-out: GI. Format: functional. In outline: as §1
Assay [7] deals with HCT-116. As to the kind of experiment: Antiproliferative activity against human HCT116 cells at 1 uM after 72 hrs by fluorescence method. The format is functional. The settings on record: HCT-116, 72 h, read-out: GI. The method in brief: as §1
In assay [8] the test system is MCF7. As to the kind of experiment: Antiproliferative activity against human MCF7 cells at 1 uM after 72 hrs by fluorescence method. The format is functional. The settings on record: MCF7, 72 h, read-out: GI. The method in brief:
as §1

Assay [9] is described as follows: Antiproliferative activity against human MCF7/R cells at 1 uM after 72 hrs by fluorescence method. The format is functional. The settings on record: MCF7R, read-out: GI. In outline: as §1
Assay [10] deals with HCT-116. As to the kind of experiment: Antiproliferative activity against human HCT116 cells at 10 uM after 72 hrs by fluorescence method. The settings on record: HCT-116, 72 h, read-out: GI. Format: functional. The method in brief: as §1
The nature of assay [11]: Inhibition of tubulin polymerization.
Assay [12] is described as follows: Antiproliferative activity against human HL60R cells at 10 uM after 72 hrs by fluorescence method. The format is functional. The settings on record: read-out: GI. In outline:
as §1

In assay [13] the test system is HCT-15. As to the kind of experiment: Antiproliferative activity against human HCT15 cells at 1 uM after 72 hrs by fluorescence method. The settings on record: HCT-15, 72 h, read-out: GI. Format: functional. In outline:
as §1

Assay [14] has as its system KB. As to the kind of experiment: Antiproliferative activity against human KB cells at 1 uM after 72 hrs by fluorescence method. As to conditions: read-out: GI. Format: functional. The method in brief: as §2
Assay [15] deals with MCF7. As to the kind of experiment: Antiproliferative activity against human MCF7 cells at 10 uM after 72 hrs by fluorescence method. The format is functional. As to conditions: MCF7, 72 h, read-out: GI. The method in brief: as §1
Assay [16] in a line: Antiproliferative activity against human MCF7/R cells at 10 uM after 72 hrs by fluorescence method. Format: functional. The settings on record: MCF7R, read-out: GI. In outline: as §1

Regarding `CC[C@H]1c2ccccc2-c2c([nH]c3ccccc23)C(=O)N1C`, the inhibition of growth at 1 µM came to 85% in the assay on HL-60 [1]; 70% in assay [6]; 91% in the assay on HCT-116 [7]; 85% in the assay with MCF7 [8]; 75% in assay [9]; 92% with HCT-15 [13]. Further, the inhibition of growth at 1 µM in the assay with KB [14] was determined as 100%. For the same molecule, the results for the IC50 (with KB [2]; in assay [11]) were 2 nM and 4100 nM, respectively. In addition, the inhibition of growth at 10 µM with KB [3] was found to be 100%; with HCT-15 [4], 100%; in the assay with HL-60 [5] it was 100%; in the assay on HCT-116 [10], 100%; in assay [12], 89%; with MCF7 [15], 96%. In addition, the inhibition of growth at 10 µM in assay [16] stood at 92%.
For the molecule `O=C1c2[nH]c3ccccc3c2-c2ccccc2C2CCCN12` (centres undefined), the inhibition of growth at 1 µM in the assay with HL-60 [1] is 49%; in [6], 49%; in the assay with HCT-116 [7], 64%; in the assay with MCF7 [8], 28%; in assay [9], 56%; with HCT-15 [13], 78%. Also, the inhibition of growth at 1 µM in the assay with KB [14] worked out at 27%. Also, the IC50 with KB [2] came to 5000 nM; in assay [11], 4200 nM. The inhibition of growth at 10 µM in the assay on KB [3] amounted to 100%; in the assay with HCT-15 [4] it was 84%; in the assay on HL-60 [5], 84%; in the assay with HCT-116 [10] it was 81%; in assay [12], 80%; in the assay on MCF7 [15] it was 55%. For the same molecule, the inhibition of growth at 10 µM in [16] was found to be 75%.
For `O=C1NC2CCc3cccc(c32)-c2c1[nH]c1ccccc21` (centres undefined), the inhibition of growth at 1 µM in the assay on HL-60 [1] worked out at 83%; in assay [6], 70%; in the assay on HCT-116 [7], 64%; with MCF7 [8], 46%; in assay [9] it was 67%; in the assay on HCT-15 [13], 75%. In addition, the inhibition of growth at 1 µM in the assay with KB [14] turned out to be 63%. Besides, the results for the IC50 (in the assay with KB [2]; in [11]) were 900 nM and 5300 nM, respectively. Also, the inhibition of growth at 10 µM in the assay with KB [3] is 81%; in the assay with HCT-15 [4] it was 87%; in the assay on HL-60 [5], 90%; in the assay with HCT-116 [10] it was 80%; in assay [12] it was 81%; in the assay with MCF7 [15], 39%. In addition, in assay [16], the inhibition of growth at 10 µM came out at 72%.
As to `CC[C@@H]1NC(=O)c2[nH]c3ccccc3c2-c2ccccc21`, the inhibition of growth at 1 µM came to 90% in the assay on HL-60 [1]; 78% in assay [6]; 85% in the assay with HCT-116 [7]; 82% in the assay on MCF7 [8]; 84% in [9]; 94% in the assay with HCT-15 [13]. Besides, the inhibition of growth at 1 µM with KB [14] was 100%. Moreover, the IC50 turned out to be 35 nM in the assay on KB [2] and 1800 nM in [11]. The inhibition of growth at 10 µM in the assay on KB [3] came to 100%; in the assay with HCT-15 [4], 100%; with HL-60 [5], 100%; with HCT-116 [10], 100%; in [12], 95%; in the assay on MCF7 [15], 92%. In assay [16], the inhibition of growth at 10 µM worked out at 96%.

As a reminder, the IC50 is the concentration that gives 50% inhibition. Low values mean higher potency, high ones lower potency.
